Data reported in ChEMBL document CHEMBL2157987, “Benzimidazole bearing oxadiazole and triazolo-thiadiazoles nucleus: design and synthesis as anticancer agents” (2012).

Tests used:
Type in all cases: functional
M14 = test: Cytotoxicity against human M14 cells after 48 hrs by SRB assay; settings: M14, 48 h
Outline: (§1)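 Five-dose NCI-60 panel screen: cells grown in RPMI 1640 with 5% FBS and 2 mM L-glutamine, preincubated 24 h at 37 °C, 5% CO2. Five 10-fold dilutions, 0.01–100 µM, applied for 48 h. Fixed with cold TCA (10% final), stained with 0.4% SRB, absorbance read at 515 nm. GI50, TGI and LC50 were taken from log concentration versus % growth curves using time-zero plates.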

UO-31 = test: Cytotoxicity against human UO31 cells after 48 hrs by SRB assay; settings: UO-31, 48 h
Outline: (§2)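 Cells were grown in RPMI 1640 with 5% FBS and 2 mM L-glutamine, then held 24 h at 37 °C and 5% CO2 before dosing. TCA-fixed time-zero plates were kept. Compound was dissolved in DMSO and given at five 10-fold dilutions for 48 h. Cells were fixed with cold TCA (10% final), stained with 0.4% SRB and read at 515 nm. GI50, TGI and LC50 came from Ti/Tz/control growth formulas.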

T47D = test: Cytotoxicity against human T47D cells after 48 hrs by SRB assay; outline: as §2
UACC-62 = test: Cytotoxicity against human UACC62 cells after 48 hrs by SRB assay; settings: UACC-62, 48 h; outline: as §2
786-0 = test: Cytotoxicity against human 786-0 cells after 48 hrs by SRB assay; settings: 786-0, 48 h; outline: as §1
OVCAR-4 = test: Cytotoxicity against human OVCAR4 cells after 48 hrs by SRB assay; settings: OVCAR-4, 48 h; outline: as §1
HCT-15 = test: Cytotoxicity against human HCT15 cells after 48 hrs by SRB assay; settings: HCT-15, 48 h; outline: as §1
LOX IMVI = test: Cytotoxicity against human LOXIMVI cells after 48 hrs by SRB assay; outline: as §1
NCI-H226 = test: Cytotoxicity against human NCI-H226 cells after 48 hrs by SRB assay; settings: NCI-H226, 48 h; outline: as §1
UACC-257 = test: Cytotoxicity against human UACC257 cells after 48 hrs by SRB assay; settings: UACC-257, 48 h; outline: as §2
U-251 = test: Cytotoxicity against human U251 cells after 48 hrs by SRB assay; settings: U-251, 48 h; outline: as §2
HOP-92 = test: Cytotoxicity against human HOP92 cells after 48 hrs by SRB assay; settings: HOP-92, 48 h; outline: as §1
MOLT-4 = test: Cytotoxicity against human MOLT4 cells after 48 hrs by SRB assay; settings: MOLT-4, 48 h; outline: as §1
MDA-MB-468 = test: Cytotoxicity against human MDA-MB-468 cells after 48 hrs by SRB assay; settings: MDA-MB-468, 48 h; outline: as §1
RPMI-8226 = test: Cytotoxicity against human RPMI8226 cells after 48 hrs by SRB assay; settings: RPMI-8226, 48 h; outline: as §1
KM12 = test: Cytotoxicity against human KM12 cells after 48 hrs by SRB assay; settings: KM12, 48 h; outline: as §1
SR = test: Cytotoxicity against human SR cells after 48 hrs by SRB assay; outline: as §2
SK-MEL-2 = test: Cytotoxicity against human SK-MEL-2 cells after 48 hrs by SRB assay; settings: SK-MEL-2, 48 h; outline: as §1
SK-OV-3 = test: Cytotoxicity against human SKOV3 cells after 48 hrs by SRB assay; settings: SK-OV-3, 48 h; outline: as §1
OVCAR-5 = test: Cytotoxicity against human OVCAR5 cells after 48 hrs by SRB assay; settings: OVCAR-5, 48 h; outline: as §1
MDA-MB-435 = test: Cytotoxicity against human MDA-MB-435 cells after 48 hrs by SRB assay; settings: MDA-MB-435, 48 h; outline: as §1
NCI-H322M = test: Cytotoxicity against human NCI-H322M cells after 48 hrs by SRB assay; outline: as §1
[1] = read-out: LC50 (the source's name)
[2] = read-out: pLC50 (the source's name) (converted)

Q: What does the source list for `Nc1cc(Br)c(-c2nnc(CCC(=O)c3nc4ccccc4[nH]3)o2)c(Br)c1`?
A: GI50 (M14): 17.4 µM; CC50 (M14; [1]): > 100 µM; TGI (M14; read-out: TGI): 55.5 µM; CC50 (M14; [2]): > 100 µM; TGI (M14; read-out: pTGI (converted)): 55 µM; GI50 (UO-31): 4.07 µM; CC50 (UO-31; [1]): > 100 µM; TGI (UO-31; read-out: TGI): > 100 µM; CC50 (UO-31; [2]): > 100 µM; TGI (UO-31; read-out: pTGI): > 100 µM; GI50 (T47D): 23.4 µM; LC50 (T47D; read-out: LC50): > 100 µM; TGI (T47D; read-out: TGI): > 100 µM; LC50 (T47D; read-out: pLC50 (converted)): > 100 µM; TGI (T47D; read-out: pTGI): > 100 µM; GI50 (UACC-62): 5.37 µM; CC50 (UACC-62; [1]): > 100 µM; TGI (UACC-62; read-out: TGI): > 100 µM; CC50 (UACC-62; [2]): > 100 µM; TGI (UACC-62; read-out: pTGI): > 100 µM; GI50 (786-0): 20.9 µM; LC50 (786-0; read-out: LC50): > 100 µM; TGI (786-0; read-out: TGI): 61.7 µM; LC50 (786-0; read-out: pLC50 (converted)): > 100 µM; TGI (786-0; read-out: pTGI (converted)): 61.7 µM; GI50 (OVCAR-4): 5.5 µM; LC50 (OVCAR-4; read-out: LC50): > 100 µM; TGI (OVCAR-4; read-out: TGI): 78.2 µM; LC50 (OVCAR-4; read-out: pLC50 (converted)): > 100 µM; TGI (OVCAR-4; read-out: pTGI (converted)): 77.6 µM; GI50 (HCT-15): > 100 µM; CC50 (HCT-15; [1]): > 100 µM; TGI (HCT-15; read-out: TGI): > 100 µM; CC50 (HCT-15; [2]): > 100 µM; TGI (HCT-15; read-out: pTGI): > 100 µM; GI50 (LOX IMVI): 3.24 µM; CC50 (LOX IMVI; [1]): > 100 µM; TGI (LOX IMVI; read-out: TGI): 46.4 µM; CC50 (LOX IMVI; [2]): > 100 µM; TGI (LOX IMVI; read-out: pTGI (converted)): 46.8 µM; GI50 (NCI-H226): 22.4 µM; CC50 (NCI-H226; [1]): > 100 µM; TGI (NCI-H226; read-out: TGI): > 100 µM; CC50 (NCI-H226; [2]): > 100 µM; TGI (NCI-H226; read-out: pTGI): > 100 µM; GI50 (UACC-257): 7.59 µM; CC50 (UACC-257; [1]): > 100 µM; TGI (UACC-257; read-out: TGI): > 100 µM; CC50 (UACC-257; [2]): > 100 µM; TGI (UACC-257; read-out: pTGI): > 100 µM; GI50 (U-251): 3.47 µM; CC50 (U-251; [1]): > 100 µM; TGI (U-251; read-out: TGI): > 100 µM; CC50 (U-251; [2]): > 100 µM; TGI (U-251; read-out: pTGI): > 100 µM; GI50 (HOP-92): 0.501 µM; CC50 (HOP-92; [1]): > 100 µM; TGI (HOP-92; read-out: TGI): 19.9 µM; CC50 (HOP-92; [2]): > 100 µM; TGI (HOP-92; read-out: pTGI (converted)): 20 µM; GI50 (MOLT-4): 4.9 µM; CC50 (MOLT-4; [1]): > 100 µM; TGI (MOLT-4; read-out: TGI): > 100 µM; CC50 (MOLT-4; [2]): > 100 µM; TGI (MOLT-4; read-out: pTGI): > 100 µM; GI50 (MDA-MB-468): 1.95 µM; LC50 (MDA-MB-468; read-out: LC50): > 100 µM; TGI (MDA-MB-468; read-out: TGI): 6.97 µM; LC50 (MDA-MB-468; read-out: pLC50 (converted)): > 100 µM; TGI (MDA-MB-468; read-out: pTGI (converted)): 6.92 µM; GI50 (RPMI-8226): 4.17 µM; CC50 (RPMI-8226; [1]): > 100 µM; TGI (RPMI-8226; read-out: TGI): > 100 µM; CC50 (RPMI-8226; [2]): > 100 µM; TGI (RPMI-8226; read-out: pTGI): > 100 µM; GI50 (KM12): 3.72 µM; CC50 (KM12; [1]): > 100 µM; TGI (KM12; read-out: TGI): 18 µM; CC50 (KM12; [2]): > 100 µM; TGI (KM12; read-out: pTGI (converted)): 18.2 µM; GI50 (SR): 4.17 µM; CC50 (SR; [1]): > 100 µM; TGI (SR; read-out: TGI): > 100 µM; CC50 (SR; [2]): > 100 µM; TGI (SR; read-out: pTGI): > 100 µM; GI50 (SK-MEL-2): 4.27 µM; CC50 (SK-MEL-2; [1]): > 100 µM; TGI (SK-MEL-2; read-out: TGI): > 100 µM; CC50 (SK-MEL-2; [2]): > 100 µM; TGI (SK-MEL-2; read-out: pTGI): > 100 µM; GI50 (SK-OV-3): 22.4 µM; LC50 (SK-OV-3; read-out: LC50): > 100 µM; TGI (SK-OV-3; read-out: TGI): 80.5 µM; LC50 (SK-OV-3; read-out: pLC50 (converted)): > 100 µM; TGI (SK-OV-3; read-out: pTGI (converted)): 81.3 µM; GI50 (OVCAR-5): 29.5 µM; LC50 (OVCAR-5; read-out: LC50): > 100 µM; TGI (OVCAR-5; read-out: TGI): > 100 µM; LC50 (OVCAR-5; read-out: pLC50 (converted)): > 100 µM; TGI (OVCAR-5; read-out: pTGI): > 100 µM; GI50 (MDA-MB-435): 1.55 µM; CC50 (MDA-MB-435; [1]): 8.83 µM; TGI (MDA-MB-435; read-out: TGI): 3.71 µM; CC50 (MDA-MB-435; [2]): 8.91 µM; TGI (MDA-MB-435; read-out: pTGI (converted)): 3.72 µM; GI50 (NCI-H322M): 8.13 µM; CC50 (NCI-H322M; [1]): > 100 µM; TGI (NCI-H322M; read-out: TGI): > 100 µM; CC50 (NCI-H322M; [2]): > 100 µM; TGI (NCI-H322M; read-out: pTGI): > 100 µM
